A selection: hits, their analogues and other compounds. The true share with any hit is near 2.5%.
PRMT1 inh = PRMT1 (human) inhibition, primary screen. recombinant PRMT1, activity-based probe fluorescence polarization. inhibition, % at 2.79 µM. actives 1.3% (n = 370,000). AID 652257;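 active = inhibition above about 21% made by adding two undisclosed values, limit read from the data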
Target sequence (Q99873 whole entry, looked up): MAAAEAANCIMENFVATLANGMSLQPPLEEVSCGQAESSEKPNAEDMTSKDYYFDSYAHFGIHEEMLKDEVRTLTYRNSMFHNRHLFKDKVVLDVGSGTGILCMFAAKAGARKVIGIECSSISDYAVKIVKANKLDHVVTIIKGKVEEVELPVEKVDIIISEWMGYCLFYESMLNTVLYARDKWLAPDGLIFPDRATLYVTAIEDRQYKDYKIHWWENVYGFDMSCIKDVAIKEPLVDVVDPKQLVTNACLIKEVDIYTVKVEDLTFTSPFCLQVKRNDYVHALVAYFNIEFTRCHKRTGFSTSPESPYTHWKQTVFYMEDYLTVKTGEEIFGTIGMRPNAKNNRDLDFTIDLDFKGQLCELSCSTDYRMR
ABHD4 inh = inhibitors of mouse ABHD4; inhibition, % at 8.92 µM; purified mABHD4, FP-Rh probe fluorescence polarization; AID 720543; actives 0.54% (n = 370,000);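 active = inhibition exceeding the mean over every tested compound plus 3 SD, cut at about 30% in these data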
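assay system = mABHD4 protein | compound dosing = single nominal dose of 8.92 µM, 0.89% DMSO final | read-out basis = percent inhibition of probe binding, normalized to plate controls | schedule = Enzyme–compound pre-incubation 45 min, then probe 60 min, both 25 °C | detection = fluorescence polarization, excitation 525 nm, emission 598 nm, BODIPY TMR filters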
SIAE inh = blocks human sialic acid acetylesterase. SIAE FP-Rh probe binding, fluorescence polarization. actives 0.69% (n = 370,000). Q9HAT2. AID 1053197. inhibition, % at 9.66 µM;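 active = inhibition above a cutoff: mean of compounds within the control limits plus 3 SD of those, cut at about 17% in these data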
HTRA1 inhibitor = inhibitors of human serine peptidase HTRA1 | recombinant HTRA1, FP-rhodamine activity-based probe, fluorescence polarization | AID 504803 | inhibition, % at 5.96 µM | actives 0.5% (n = 340,000); in the data active = inhibition above about 36%
TCR-CD3 inh = blocks the human TCR-CD3 interaction; AID 651800; actives 0.37% (n = 360,000); TAMRA-labeled TCR probe fluorescence, biochemical; inhibition, % at 9.4 µM; in the data active = inhibition above about 19%;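 also: recombinant mutant TCR 2C K166C tagged with TAMRA read by polarization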
Hits are given with their value; i = inactive; nt = no result shown.

SMILES	PRMT1 inh	ABHD4 inh	SIAE inh	HTRA1 inhibitor	TCR-CD3 inh
Cc1ccc2c(c1)c1nnc(SCC(=O)N3CCN(c4ccc(F)cc4)CC3)nc1n2CC(=O)O	22	i	i	i	i
CCCCc1ccc(-n2c(Cc3cccs3)n[nH]c2=S)cc1	21	i	i	i	i
Cc1ccccc1CN1CCCCC(NC(=O)Cc2cccs2)C1=O (stereo unspecified)	i	i	i	nt	nt
CN1C(=O)NC(c2ccccc2[N+](=O)[O-])C2=C1CC(C)(C)CC2=O (stereo unspecified)	i	i	i	i	i
CC(CCc1ccccc1)NC(=O)CN1CCN(c2ccc(O)cc2)CC1 (stereo unspecified)	23	i	i	i	i
CCN(CC)C(=O)c1ccc2c(c1)NC(=O)C(C)(C)O2	i	i	i	nt	nt
COc1ccc(CC(=O)Nc2nccs2)cc1OC	i	i	i	i	i
Oc1c(Br)cc(Br)c(/C=N/n2c(-c3ccccc3)n[nH]c2=S)c1Br	23	i	i	i	i
CC(Sc1ccccc1)C(=O)NNC(=O)c1ccncc1 (stereo unspecified)	21.3	i	i	i	i
CC(=O)Nc1ccc2c(O)cc(S(=O)(=O)O)cc2c1	i	i	i	i	i
O=C(Nc1ccc(F)cc1F)c1cc(-c2ccco2)nc2ccccc12	23	i	i	i	i
CCN1CC=C2C(C#N)=C(N)C(C#N)(C#N)C(c3cc(Cl)ccc3Cl)C2C1 (stereo unspecified)	25	i	i	i	i
O=C(O)c1ccccc1NS(=O)(=O)c1ccc(NN=Cc2ccccc2F)c([N+](=O)[O-])c1	i	i	i	i	i
COCCCNC(=O)C[C@H]1C[C@@]2(C(=O)OC)C(=C[C@H](C(C)(C)C)O[C@@H]2C)N(Cc2ccco2)C1=O	i	i	i	nt	nt
Cc1ccc(S(=O)(=O)N2OC(c3ccccc3)C[C@H]2CC=C(c2ccccc2)c2ccccc2)cc1 (stereo partly specified)	i	i	i	nt	nt
O=C1CCCC2=C1C(c1cccs1)Nc1ccc3ncccc3c12 (stereo unspecified)	i	i	i	i	i
O=C(CCN1CCCCC1)Nn1c(=S)[nH]c2ccccc2c1=O	24	i	i	i	i
CC(=O)Nc1ccc(NC(=O)c2nc(S(=O)(=O)Cc3cccc(C)c3)ncc2Cl)cc1	32	i	i	i	i
Cc1cc(C(=O)COC(=O)C2=COCCO2)c(C)n1-c1ccc2c(c1)OCO2	i	i	17.4	i	i
COC(=O)[C@]12C[C@H](CC(=O)NCC34CC5CC(CC(C5)C3)C4)C(=O)N(Cc3ccccc3)C1=C[C@H](C(C)(C)C)O[C@@H]2C	i	i	i	nt	i
Cc1ccc(S(=O)(=O)N2CCCCC2)cc1NC(=O)CCc1nc2ccccc2c(=O)[nH]1	21.7	i	i	i	i
COC(=O)[C@@H]1C[C@@]2(c3ccccc3)c3ccccc3N(S(=O)(=O)c3ccccc3)[C@H]2N1C(=O)CNC1CCCCC1	i	i	i	nt	nt
O=C1C=CC2(O[C@H](c3ccccc3)[C@@H](c3ccccc3)O2)[C@H](Sc2ccccc2O)C1	96	i	i	i	i
COc1ccc(CN2CC(=O)N3[C@H]4c5cc(C)ccc5OC[C@@H]4[C@H](c4ccccc4)[C@]3(C)C2=O)cc1	22.1	i	i	i	i
Cc1ccc2c(c1)c1c3n2CCN(C(=O)CN2CCN(C)CC2)C3CCC1 (stereo unspecified)	i	i	i	i	i
SMILES	PRMT1 inh	ABHD4 inh	SIAE inh	HTRA1 inhibitor	TCR-CD3 inh
CC(C)(C)c1ccc(-c2nnc(SCC(=O)Nc3ccccc3-c3ccccc3)n2Cc2ccco2)cc1	i	i	i	nt	nt
C=C(CN(C)C)C(=O)c1ccc(C)cc1C	23	i	i	i	i
Cc1ccc(-c2n[nH]c(=S)n2-c2ccccc2)cc1	i	i	i	i	i
CC(=O)CC[C@H]1CC[C@]2(CCCN(C(=O)C(C)(C)C)C2)O1	i	i	i	nt	nt
CC(=O)CC[C@@H]1CC[C@]2(CCCN(C(=O)c3ccc4ccccc4n3)C2)O1	i	i	i	nt	nt
N#CC(C#N)=C(N)/C(C#N)=C/c1cc(O)c(O)c(O)c1	i	33	i	i	i
Fc1ccc(C[n+]2csc3ccccc32)cc1	74	i	i	i	i
O=C(CCc1ccccc1-c1ccccc1CCNC(=O)c1ccc(F)c(F)c1)NCc1ccccc1	i	i	i	nt	nt
CCCCCCCCS(=O)c1sc2nc3c(cc2c1N)CCCC3 (stereo unspecified)	24	i	i	i	i
CC(=O)/C(N=Nc1ccc(SC(F)F)cc1)=C(\C)O	i	i	i	i	i
S=c1[nH]nc(-c2ccco2)n1/N=C/c1ccc(Cl)cc1Cl	22	i	i	i	i
CCOC(=O)NNC(=O)CCn1c2c(c3ccccc31)CCCC2	i	i	i	i	i
Cc1ccc(C)c(/C=N/Nc2nc3ccccc3c(=O)n2O)c1	25	i	i	nt	i
CC(=O)OCC1=C(C(=O)O)N2C(=O)C(NC(=O)CCn3nc(C(F)(F)F)c(Br)c3C3CC3)C2SC1 (stereo unspecified)	25	i	i	i	i
Cn1ccc2c(-c3ccc(F)nc3)cc3c(c21)C1CCC3C1 (stereo unspecified)	23	i	i	nt	i
Cc1cc(NS(=O)(=O)c2ccc(NC(=O)CSc3nc4sc(C)c(C)c4c(=O)n3Cc3ccco3)cc2)nc(C)n1	24.3	i	i	nt	nt
CC(=O)c1ccc(NCC(=O)N2CCN(S(=O)(=O)c3ccccc3)CC2)cc1	i	i	i	i	i
CNc1cccnc1C=NNC(N)=S	24	i	i	i	i
O=C(COc1ccccc1)NC1C(=O)N2C(C(=O)O)=C(Cl)CSC12 (stereo unspecified)	24	i	i	i	i
CN1CCC(=C2c3ccccc3C(O)c3ccccc32)CC1 (stereo unspecified)	i	i	i	i	i
N#C/C(=C/c1ccc(F)cc1)S(=O)(=O)c1ccccc1	i	i	i	i	i
N=c1scc(-c2ccccc2)n1/N=C/c1ccco1	34	i	i	i	i
CCOCC(=O)NC(=O)N1C[C@H]2CON(C)[C@H]2C[C@H]1c1ccc(OC)cc1	i	i	i	nt	nt
Cc1ccccc1NC(=O)C[C@H]1CC[C@H]2[C@@H](COc3ccc(NC(=O)Nc4ccccc4)cc3C(=O)N2C)O1	i	i	i	nt	nt
CC(=O)C1=C(C)NC(SCC(=O)c2ccc(F)cc2)=C(C#N)C1CC(C)C (stereo unspecified)	28	i	i	i	i
COCCSc1ncccc1-c1nc2ccccc2[nH]1	i	i	i	nt	nt
Cn1c(=S)c2[nH]c(SCCN)nc2n(C)c1=O	i	39	i	i	i
S=C1NC(c2ccccc2)N2C(=S)NC(c3ccccc3)N12 (stereo unspecified)	i	i	i	i	i
CCOC(=O)c1c(C)[nH]c(C=Nc2ccc(OC)cc2)c1O	22	i	i	i	i
O=C(Nc1ccc2c(c1)OCO2)OC1CCC12CCC(c1ccccc1)CC2 (stereo unspecified)	i	i	i	nt	nt
